According to ChEMBL document CHEMBL2203165, “Glycolysis inhibitor screening identifies the bis-geranylacylphloroglucinol protonophore moronone from Moronobea coccinea” (2012):
The source made the active and inactive calls. The rule behind the calls is not given here.

Key:
MDA-MB-231 [1] = assay: Increase in cellular glucose consumption in human MDA-MB-231 cells at 1 uM measured per ug of cellular protein after 24 hrs by enzyme based assay (reference value: 17.2 +/- 2 nmol/ug of cellular protein); assay type: functional
MDA-MB-231 [2] = assay: Effect on lactate production in human MDA-MB-231 cells at 10 uM measured per ug of cellular protein after 24 hrs by enzyme based assay (reference value: 23.6 +/- 2 nmol/ug of cellular protein); assay type: functional
MDA-MB-231 [3] = assay: Increase in cellular glucose consumption in human MDA-MB-231 cells at 10 uM measured per ug of cellular protein after 48 hrs by enzyme based assay (reference value: 43 +/- 8.4 nmol/ug of cellular protein); assay type: functional
MDA-MB-231 [4] = assay: Cytotoxicity against human MDA-MB-231 cells assessed as inhibition of cell proliferation/viability at 30 uM in presence of 0.1 uM rotenone mitochondrial electron transport inhibitor; assay type: functional
How it was run: (§1)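 MDA-MB-231 cells in RPMI 1640 with 10% FBS, plated 3×10^4/well; after 24 h, compound diluted in serum-free medium added with or without rotenone (0.1 μM final), DMSO <0.5%. 48 h at 37 °C; viability by sulforhodamine B; % inhibition of untreated control; two independent experiments each in triplicate (n = 6).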

MDA-MB-231 [5] = assay: Increase in cellular glucose consumption in human MDA-MB-231 cells at 10 uM measured per ug of cellular protein after 24 hrs by enzyme based assay (reference value: 17.2 +/- 2 nmol/ug of cellular protein); assay type: functional
MDA-MB-231 [6] = assay: Effect on lactate production in human MDA-MB-231 cells at 3 uM measured per ug of cellular protein after 48 hrs by enzyme based assay (reference value: 40.5 +/- 6 nmol/ug of cellular protein); assay type: functional
MDA-MB-231 [7] = assay: Increase in cellular glucose consumption in human MDA-MB-231 cells at 3 uM measured per ug of cellular protein after 24 hrs by enzyme based assay (reference value: 17.2 +/- 2 nmol/ug of cellular protein); assay type: functional
MDA-MB-231 [8] = assay: Effect on lactate production in human MDA-MB-231 cells at 1 uM measured per ug of cellular protein after 48 hrs by enzyme based assay (reference value: 40.5 +/- 6 nmol/ug of cellular protein); assay type: functional
MDA-MB-231 [9] = assay: Stimulation of oligomycin-induced state 4 respiration in human MDA-MB-231 cells at 1 uM; assay type: functional, cell-based
How it was run: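 Oligomycin (1 μM) added to MDA-MB-231 cells in a Clark-type electrode chamber to initiate state 4 respiration. Compound (1 μM) then added and oxygen consumption followed. Rate normalized to untreated control.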

T47D [10] = assay: Decrease in mitochondrial membrane potential in human T47D cells assessed as decline in respiration rate at 1 uM after 48 hrs; assay type: functional, cell-based
How it was run: (§2)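 Oxygen consumption of intact MDA-MB-231 or T47D cells measured with a Clark-type electrode, no FBS present; compound tested at 0.1, 0.3, 1 and 3 μM; rate normalized to untreated control. Average + standard deviation from three independent experiments (n = 3).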

MDA-MB-231 [11] = assay: Effect on lactate production in human MDA-MB-231 cells at 10 uM measured per ug of cellular protein after 48 hrs by enzyme based assay (reference value: 40.5 +/- 6 nmol/ug of cellular protein); assay type: functional
MDA-MB-231 [12] = assay: Increase in cellular glucose consumption in human MDA-MB-231 cells at 1 uM measured per ug of cellular protein after 48 hrs by enzyme based assay (reference value: 43 +/- 8.4 nmol/ug of cellular protein); assay type: functional
MDA-MB-231 [13] = assay: Effect on lactate production in human MDA-MB-231 cells at 1 uM measured per ug of cellular protein after 24 hrs by enzyme based assay (reference value: 23.6 +/- 2 nmol/ug of cellular protein); assay type: functional
T47D [14] = assay: Decrease in mitochondrial membrane potential in human T47D cells assessed as decline in respiration rate at 3 uM after 48 hrs; assay type: functional, cell-based; how it was run: as §2
T47D [15] = assay: Increase in cellular respiration in human T47D cells assessed as increase in oxygen consumption at 0.1 to 1 uM after 48 hrs; assay type: functional, cell-based; how it was run: as §2
MDA-MB-231 [16] = assay: Decrease in mitochondrial membrane potential in human MDA-MB-231 cells assessed as decline in respiration rate at 1 uM after 48 hrs; assay type: functional, cell-based; how it was run: as §2
MDA-MB-231 [17] = assay: Decrease in mitochondrial membrane potential in human MDA-MB-231 cells assessed as decline in respiration rate at 3 uM after 48 hrs; assay type: functional, cell-based; how it was run: as §2
MDA-MB-231 [18] = assay: Cytotoxicity against human MDA-MB-231 cells assessed as inhibition of cell proliferation/viability at 0.1 to 10 uM in presence of 0.1 uM rotenone mitochondrial electron transport inhibitor; assay type: functional, cell-based; how it was run: as §1
MDA-MB-231 [19] = assay: Increase in cellular glucose consumption in human MDA-MB-231 cells at 3 uM measured per ug of cellular protein after 48 hrs by enzyme based assay (reference value: 43 +/- 8.4 nmol/ug of cellular protein); assay type: functional
MDA-MB-231 [20] = assay: Effect on lactate production in human MDA-MB-231 cells at 3 uM measured per ug of cellular protein after 24 hrs by enzyme based assay (reference value: 23.6 +/- 2 nmol/ug of cellular protein); assay type: functional
MDA-MB-231 [21] = assay: Increase in cellular respiration in human MDA-MB-231 cells assessed as increase in oxygen consumption at 0.1 to 1 uM after 48 hrs; assay type: functional, cell-based; how it was run: as §2
MDA-MB-231 [22] = assay: Increase in cellular glucose consumption in human MDA-MB-231 cells at 0.1 uM measured per ug of cellular protein after 24 hrs by enzyme based assay (reference value: 17.2 +/- 2 nmol/ug of cellular protein); assay type: functional
MDA-MB-231 [23] = assay: Effect on lactate production in human MDA-MB-231 cells at 0.1 uM measured per ug of cellular protein after 48 hrs by enzyme based assay (reference value: 40.5 +/- 6 nmol/ug of cellular protein); assay type: functional
MDA-MB-231 [24] = assay: Inhibition of cell viability of human MDA-MB-231 cells at 0.1 uM after 48 hrs by sulforhodamine B method; assay type: functional; conditions: MDA-MB-231, 48 h
How it was run: (§3)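 MDA-MB-231 cells are plated at 3×10^4 per well in RPMI 1640 with 10% FBS. After 24 h, compound diluted in serum-free medium is added, with DMSO below 0.5%. Cells are incubated 48 h at 37 °C and viability is read by sulforhodamine B as % inhibition of untreated control. Concentration-response runs are in half-log steps.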

MDA-MB-231 [25] = assay: Effect on lactate production in human MDA-MB-231 cells at 0.1 uM measured per ug of cellular protein after 24 hrs by enzyme based assay (reference value: 23.6 +/- 2 nmol/ug of cellular protein); assay type: functional
MDA-MB-231 [26] = assay: Increase in cellular glucose consumption in human MDA-MB-231 cells at 0.1 uM measured per ug of cellular protein after 48 hrs by enzyme based assay (reference value: 43 +/- 8.4 nmol/ug of cellular protein); assay type: functional
MDA-MB-231 [27] = assay: Inhibition of cell viability of human MDA-MB-231 cells at 3 mM after 48 hrs by sulforhodamine B method in presence of 1 uM mitochondrial ETC complex III inhibitor antimycin A; assay type: functional, cell-based
MDA-MB-231 [28] = assay: Inhibition of cell viability of human MDA-MB-231 cells at 30 mM after 48 hrs by sulforhodamine B method; assay type: functional, cell-based; how it was run: as §3
MDA-MB-231 [29] = assay: Effect on lactate production in human MDA-MB-231 cells at […] measured per ug of cellular protein after 24 hrs by enzyme based assay (reference value: 23.6 +/- 2 nmol/ug of cellular protein); assay type: functional
MDA-MB-231 [30] = assay: Increase in cellular glucose consumption in human MDA-MB-231 cells at […] measured per ug of cellular protein after 48 hrs by enzyme based assay (reference value: 43 +/- 8.4 nmol/ug of cellular protein); assay type: functional
MDA-MB-231 [31] = assay: Inhibition of cell viability of human MDA-MB-231 cells at 1 mM after 48 hrs by sulforhodamine B method; assay type: functional; conditions: MDA-MB-231, 48 h; how it was run: as §3
MDA-MB-231 [32] = assay: Inhibition of cell viability of human MDA-MB-231 cells at 3 mM after 48 hrs by sulforhodamine B method in presence of 1 uM F1F0-ATPase inhibitor oligomycin; assay type: functional, cell-based
MDA-MB-231 [33] = assay: Inhibition of cell viability of human MDA-MB-231 cells at 10 mM after 48 hrs by sulforhodamine B method; assay type: functional, cell-based; how it was run: as §3
MDA-MB-231 [34] = assay: Increase in cellular glucose consumption in human MDA-MB-231 cells at […] measured per ug of cellular protein after 24 hrs by enzyme based assay (reference value: 17.2 +/- 2 nmol/ug of cellular protein); assay type: functional
MDA-MB-231 [35] = assay: Effect on lactate production in human MDA-MB-231 cells at […] measured per ug of cellular protein after 48 hrs by enzyme based assay (reference value: 40.5 +/- 6 nmol/ug of cellular protein); assay type: functional
MDA-MB-231 [36] = assay: Inhibition of cell viability of human MDA-MB-231 cells at 3 mM after 48 hrs by sulforhodamine B method; assay type: functional; conditions: MDA-MB-231, 48 h; how it was run: as §3

SMILES: CC(C)=CCC/C(C)=C/CC1(C/C=C(\C)CCC=C(C)C)C(O)=CC(=O)C(C(=O)c2ccccc2)=C1O (stereo unspecified) [MORONONE]
- Activity (MDA-MB-231 [1]): 26.7 nmol
- Activity (MDA-MB-231 [2]): 59.5 nmol
- Activity (MDA-MB-231 [3]): 168.4 nmol
- inhibition (INH) (MDA-MB-231 [4]): 68%
- Activity (MDA-MB-231 [5]): 45.8 nmol
- Activity (MDA-MB-231 [6]): 67.3 nmol
- Activity (MDA-MB-231 [7]): 25.9 nmol
- Activity (MDA-MB-231 [8]): 49.3 nmol
- Activity (MDA-MB-231 [9]): Active
- Activity (T47D [10]): Active
- Activity (MDA-MB-231 [11]): 168.5 nmol
- Activity (MDA-MB-231 [12]): 44.7 nmol
- Activity (MDA-MB-231 [13]): 21.9 nmol
- Activity (T47D [14]): Active
- Activity (T47D [15]): Active
- Activity (MDA-MB-231 [16]): Active
- Activity (MDA-MB-231 [17]): Active
- Activity (MDA-MB-231 [18]): Active
- Activity (MDA-MB-231 [19]): 73.4 nmol
- Activity (MDA-MB-231 [20]): 25.4 nmol
- Activity (MDA-MB-231 [21]): Active

SMILES: C=C(C)[C@H]1Cc2c(ccc3c2O[C@@H]2COc4cc(OC)c(OC)cc4[C@@H]2C3=O)O1 [ROTENONE]
- Activity (MDA-MB-231 [22]): 37.5 nmol
- Activity (MDA-MB-231 [23]): 190.4 nmol
- inhibition at 0.1 µM (MDA-MB-231 [24]): 7%
- Activity (MDA-MB-231 [25]): 75.7 nmol
- Activity (MDA-MB-231 [26]): 177.6 nmol

SMILES: OC[C@H]1O[C@@H](O)C[C@@H](O)[C@@H]1O
- inhibition (MDA-MB-231 [27]): Active
- inhibition (MDA-MB-231 [28]): Active
- Activity (MDA-MB-231 [29]): 26.3 nmol
- Activity (MDA-MB-231 [30]): 50.2 nmol
- inhibition at 1000 µM (MDA-MB-231 [31]): 4%
- inhibition (MDA-MB-231 [32]): Active
- inhibition (MDA-MB-231 [33]): Active
- Activity (MDA-MB-231 [34]): 22.5 nmol
- Activity (MDA-MB-231 [35]): 52.8 nmol
- inhibition at 3000 µM (MDA-MB-231 [36]): 8%
